Measured values of several laboratories.
Target: Inhibitor of nuclear factor kappa-B kinase subunit epsilon (IKBKE, Homo sapiens, UniProt Q14164)
Residues used in one study (Q14164 1-716): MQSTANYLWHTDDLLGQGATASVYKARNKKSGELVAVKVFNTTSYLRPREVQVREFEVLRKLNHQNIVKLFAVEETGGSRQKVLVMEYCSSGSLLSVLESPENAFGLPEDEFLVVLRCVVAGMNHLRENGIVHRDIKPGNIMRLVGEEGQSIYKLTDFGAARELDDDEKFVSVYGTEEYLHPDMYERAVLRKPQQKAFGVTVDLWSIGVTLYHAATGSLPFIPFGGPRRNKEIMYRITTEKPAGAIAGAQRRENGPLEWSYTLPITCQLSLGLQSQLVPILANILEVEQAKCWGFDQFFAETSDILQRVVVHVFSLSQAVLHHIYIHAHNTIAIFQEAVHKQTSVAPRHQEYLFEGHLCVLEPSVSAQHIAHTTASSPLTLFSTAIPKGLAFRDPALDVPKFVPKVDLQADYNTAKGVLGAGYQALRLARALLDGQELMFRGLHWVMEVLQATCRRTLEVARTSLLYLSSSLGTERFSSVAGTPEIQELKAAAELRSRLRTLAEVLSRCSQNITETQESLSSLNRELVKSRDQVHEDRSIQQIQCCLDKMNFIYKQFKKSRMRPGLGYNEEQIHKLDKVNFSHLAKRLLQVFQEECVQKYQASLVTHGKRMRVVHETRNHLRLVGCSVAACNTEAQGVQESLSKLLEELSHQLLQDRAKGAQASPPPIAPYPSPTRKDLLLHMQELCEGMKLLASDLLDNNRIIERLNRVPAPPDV

| Structure (SMILES) | assay | setting | endpoint | result |
| --- | --- | --- | --- | --- |
| CCOc1cc(-c2nncn2C)ccc1Nc1ncc2cc(C)nc(NCC(C)(C)C)c2n1 | enzyme activity, inhibitor, FRET | 1 µM | inhibition | < 15% |
| c1cc(CN2CCOCC2)cc(Nc2nccc(NCCc3cnc[nH]3)n2)c1 | enzyme activity, inhibitor, radiometric | 1 µM | remaining activity | 80% |
| COc1cc(-c2cn(C3CCc4c(F)cccc4N(CC(F)(F)F)C3=O)nn2)ccc1-n1cnc(C)c1 (stereo not shown) | cell-free assay, competition with immobilised ligand | 1 µM | remaining binding | 100% |
| O=C(NCCCNc1ccnc(Nc2cccc(NC(=O)N3CCCC3)c2)n1)C1CCC1 | enzyme activity, inhibitor, radiometric | 1 µM | remaining activity | 33% |
| Cc1c(NC(=O)c2cc(C(N)=O)nc3cc(F)ccc23)c(C(F)(F)F)nn1Cc1ccc(C#N)cc1 | cell-free assay, competition with immobilised ligand | 1 µM | remaining binding | 75% |
| COc1cc2ncnc(Nc3ccc(Oc4ccccc4)cc3C)c2cc1OC | enzyme activity, inhibitor | 1 µM | inhibition | 5% |
| COc1ccnn2ncc(-c3ccnc(N(C)C)n3)c12 | binding | 1 µM | remaining binding | 94% |
| CC(=O)C1=C(C)N(c2cccc(C(F)(F)F)c2)C(=O)N[C@@H]1c1ccc(C#N)nc1 | cell-free assay, competition with immobilised ligand | 1 µM | remaining binding | 98.2% |
| Cc1nn(CC(F)(F)F)cc1Nc1ncc(Br)c(NCc2ccc(S(N)(=O)=O)cc2)n1 | enzyme activity, inhibitor, radiometric | 1 µM | remaining activity | 23% |
| CC(C)CC(=O)N1CCc2nc(-c3ccc(Br)cc3)nc(N(C)Cc3ccccc3)c2C1 | cell-free assay, competition with immobilised ligand | 0.1 µM | remaining binding | 100% |
| CCN(CC)CCNC(=O)c1c(C)[nH]c(/C=C2\C(=O)Nc3ccc(F)cc32)c1C | cell-free assay | 0.5 µM | remaining signal | 45.6% |
| Cc1noc([C@H]2C[C@@H](c3ccc(C(F)(F)F)cc3)CN(C(=O)N3CCS(=O)(=O)C3)C2)n1 | cell-free assay, competition with immobilised ligand | 1 µM | remaining binding | 100% |
| NS(=O)(=O)c1ccc(CNc2ccnc(Nc3cccc(NC(=O)N4CCCC4)c3)n2)cc1 | enzyme activity, inhibitor, radiometric | 1 µM | remaining activity | 79% |
| C[C@H](c1cccc(C#N)c1)n1cc(Cl)cc(C(N)=O)c1=N | cell-free assay, competition with immobilised ligand | 1 µM | remaining binding | 82% |
| COc1ccc(COc2ccc(Cc3cnc(N)nc3N)cc2OC)cc1 | cell-free assay | 0.5 µM | remaining signal | 96.7% |
| O=C(Nc1cccc(Nc2ncc(Br)c(NCCc3cnc[nH]3)n2)c1)N1CCCC1 | enzyme activity, inhibitor, radiometric | 1 µM | remaining activity | 44% |
| O=c1nc(-c2ccccn2)sc2ccccc12 | binding, competition with immobilised ligand | 1 µM | remaining binding | 100% |
| O=C1c2ccccc2-c2n[nH]c3cccc1c23 | enzyme activity, inhibitor | 0.5 µM | activity vs control | 88.9% |
| NS(=O)(=O)c1ccc(CNc2nc(Nc3cccc(CN4CCOCC4)c3)ncc2C2CC2)cc1 | enzyme activity, inhibitor, radiometric | 1 µM | remaining activity | 43% |
| Cc1ccc(NC(=O)c2ccc(C)c(C(F)(F)F)c2)cc1C#Cc1nn(C2CCC(O)CC2)c2ncnc(N)c12 (stereo not shown) | cell-free assay | 10 µM | remaining signal | 94% |
| CN1CCc2cc(Nc3ncc(C4CC4)c(NCCCNC(=O)C4CCC4)n3)ccc2C1 | enzyme activity, inhibitor, radiometric | 1 µM | remaining activity | 4% |
| CN1CCN(c2ccc3nc(-c4c(N)c5c(F)cccc5[nH]c4=O)[nH]c3c2)CC1 | enzyme activity, inhibitor | 0.5 µM | activity vs control | 42.9% |
